# Laboratory results: ChEMBL document CHEMBL1146375, “Synthetic studies on novel benzimidazolopeptides with antimicrobial, cytotoxic and anthelmintic potential” (2007)
# System: Bacillus subtilis
# Assay: Antibacterial activity against Bacillus subtilis NCIM 2063 after 18 hrs by disc diffusion method
# Format: functional
# Settings: not given
# Method in brief: (§1)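 Modified Kirby-Bauer disc diffusion. Plates inoculated with spore suspension (about 6 × 10⁴ spores mL^-1). Sterile 6 mm paper discs carried test samples at 10 mg mL^-1; ciprofloxacin disc as reference, DMF disc as negative control. Plates held 18 h at 37 °C. Inhibition zone diameters (mm) averaged over triplicate sets.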
row,Structure (SMILES),inhibition zone (IZ) [mm]
1,COC(=O)[C@H](Cc1ccccc1)NC(=O)c1cc(-c2nc3cc(C)c(C)cc3[nH]2)ccc1O,14

# System: Staphylococcus aureus
# Assay: Antibacterial activity against Staphylococcus aureus NCIM 2079 after 18 hrs by disc diffusion method
# Format: functional
# Settings: not given
# Method in brief: as §1
row,Structure (SMILES),inhibition zone (IZ) [mm]
1,COC(=O)[C@H](Cc1ccccc1)NC(=O)c1cc(-c2nc3cc(C)c(C)cc3[nH]2)ccc1O,10

# System: Pseudomonas aeruginosa
# Assay: Antibacterial activity against Pseudomonas aeruginosa NCIM 2034 after 18 hrs by disc diffusion method
# Format: functional
# Settings: not given
# Method in brief: as §1
row,Structure (SMILES),inhibition zone (IZ) [mm]
1,COC(=O)[C@H](Cc1ccccc1)NC(=O)c1cc(-c2nc3cc(C)c(C)cc3[nH]2)ccc1O,24

# System: Escherichia coli
# Assay: Antibacterial activity against Escherichia coli NCIM 2065 after 18 hrs by disc diffusion method
# Format: functional
# Settings: not given
# Method in brief: as §1
row,Structure (SMILES),inhibition zone (IZ) [mm]
1,COC(=O)[C@H](Cc1ccccc1)NC(=O)c1cc(-c2nc3cc(C)c(C)cc3[nH]2)ccc1O,17

# System: Candida albicans
# Assay: Antifungal activity against Candida albicans MUCC 29 after 48 hrs by disc diffusion method
# Format: functional
# Settings: not given
# Method in brief: (§2)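 Agar well diffusion on plates inoculated with spore suspension in normal saline from cultures on Sabouraud's broth. Wells punched and loaded with test samples or griseofulvin at 10 mg mL^-1, with DMSO as negative control. Incubated 48 h at 37 °C.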
row,Structure (SMILES),inhibition zone (IZ) [mm]
1,COC(=O)[C@H](Cc1ccccc1)NC(=O)c1cc(-c2nc3cc(C)c(C)cc3[nH]2)ccc1O,17

# System: Microsporum audouinii
# Assay: Antifungal activity against Microsporum audouinii MUCC 545 after 48 hrs by disc diffusion method
# Format: functional
# Settings: not given
# Method in brief: as §2
row,Structure (SMILES),inhibition zone (IZ) [mm]
1,COC(=O)[C@H](Cc1ccccc1)NC(=O)c1cc(-c2nc3cc(C)c(C)cc3[nH]2)ccc1O,9

# System: Trichophyton benhamiae
# Assay: Antifungal activity against Trichophyton mentagrophytes MUCC 665 after 48 hrs by disc diffusion method
# Format: functional, Arthroderma benhamiae
# Settings: not given
# Method in brief: as §2
row,Structure (SMILES),inhibition zone (IZ) [mm]
1,COC(=O)[C@H](Cc1ccccc1)NC(=O)c1cc(-c2nc3cc(C)c(C)cc3[nH]2)ccc1O,15

# System: Aspergillus niger
# Assay: Antifungal activity against Aspergillus niger MUCC 177 after 48 hrs by disc diffusion method
# Format: functional
# Settings: not given
# Method in brief: as §2
row,Structure (SMILES),inhibition zone (IZ) [mm]
1,COC(=O)[C@H](Cc1ccccc1)NC(=O)c1cc(-c2nc3cc(C)c(C)cc3[nH]2)ccc1O,17

# System: Bacillus subtilis
# Assay: Antibacterial activity against Bacillus subtilis NCIM 2063 after 18 hrs by tube dilution method
# Format: functional
# Settings: NCIM 2063, 18 h
# Method in brief: (§3)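 Tube dilution MIC. Stock diluted in sterile broth to seven concentrations from 200 to 3.1 […]. Each tube inoculated with one loopful of test bacterium and incubated 18 h at 37 °C. MIC read from presence or absence of growth.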
row,Structure (SMILES),MIC [µg/mL]
1,COC(=O)[C@H](Cc1ccccc1)NC(=O)c1cc(-c2nc3cc(C)c(C)cc3[nH]2)ccc1O,6

# System: Staphylococcus aureus
# Assay: Antibacterial activity against Staphylococcus aureus NCIM 2079 after 18 hrs by tube dilution method
# Format: functional
# Settings: NCIM 2079, 18 h
# Method in brief: as §3
row,Structure (SMILES),MIC [µg/mL]
1,COC(=O)[C@H](Cc1ccccc1)NC(=O)c1cc(-c2nc3cc(C)c(C)cc3[nH]2)ccc1O,12.5

# System: Pseudomonas aeruginosa
# Assay: Antibacterial activity against Pseudomonas aeruginosa NCIM 2034 after 18 hrs by tube dilution method
# Format: functional
# Settings: NCIM 2034, 18 h
# Method in brief: as §3
row,Structure (SMILES),MIC [µg/mL]
1,COC(=O)[C@H](Cc1ccccc1)NC(=O)c1cc(-c2nc3cc(C)c(C)cc3[nH]2)ccc1O,6

# System: Escherichia coli
# Assay: Antibacterial activity against Escherichia coli NCIM 2065 after 18 hrs by tube dilution method
# Format: functional
# Settings: NCIM 2065, 18 h
row,Structure (SMILES),MIC [µg/mL]
1,COC(=O)[C@H](Cc1ccccc1)NC(=O)c1cc(-c2nc3cc(C)c(C)cc3[nH]2)ccc1O,12.5

# System: Candida albicans
# Assay: Antifungal activity against Candida albicans MUCC 29 after 48 hrs by tube dilution method
# Format: functional
# Settings: not given
# Method in brief: (§4)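 Tube dilution MIC as for bacteria (seven concentrations, 200–3.1 […]), with DMSO in place of DMF. Tubes inoculated with fungal culture and incubated 48 h at 37 °C. MIC read from presence or absence of growth.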
row,Structure (SMILES),MIC [µg/mL]
1,COC(=O)[C@H](Cc1ccccc1)NC(=O)c1cc(-c2nc3cc(C)c(C)cc3[nH]2)ccc1O,6

# System: Microsporum audouinii
# Assay: Antifungal activity against Microsporum audouinii MUCC 545 after 48 hrs by tube dilution method
# Format: functional
# Settings: not given
# Method in brief: as §4
row,Structure (SMILES),MIC [µg/mL]
1,COC(=O)[C@H](Cc1ccccc1)NC(=O)c1cc(-c2nc3cc(C)c(C)cc3[nH]2)ccc1O,25

# System: Trichophyton benhamiae
# Assay: Antifungal activity against Trichophyton mentagrophytes MUCC 665 after 48 hrs by tube dilution method
# Format: functional, Arthroderma benhamiae
# Settings: not given
# Method in brief: as §4
row,Structure (SMILES),MIC [µg/mL]
1,COC(=O)[C@H](Cc1ccccc1)NC(=O)c1cc(-c2nc3cc(C)c(C)cc3[nH]2)ccc1O,6

# System: Eudrilus
# Assay: Anthelmintic activity against Eudrilus sp. assessed as mean paralyzing time
# Format: functional
# Settings: not given
# Method in brief: (§5)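 Earthworms exposed to test suspensions at 2 mg mL^-1 (0.2% w/v), made by triturating compound with Tween 80 (0.5%) and distilled water, then mechanically stirred 30 min. Mebendazole suspension prepared alike as reference. Paralysis and death times recorded; death confirmed by no movement in 50 °C water. Means from triplicate sets.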
row,Structure (SMILES),Time [min]
1,COC(=O)[C@H](Cc1ccccc1)NC(=O)c1cc(-c2nc3cc(C)c(C)cc3[nH]2)ccc1O,26.78

# System: Eudrilus
# Assay: Anthelmintic activity against Eudrilus sp. assessed as mean death time
# Format: functional
# Settings: not given
# Method in brief: (§6)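 Earthworms exposed to test suspensions at 2 mg mL−1, prepared by triturating compound with Tween 80 (0.5%) and distilled water, stirring 30 min, then diluting to 0.2% w/v. Mebendazole suspension was made the same way. Death was confirmed by moving worms into 50 °C warm water and looking for movement. Mean death time (min) taken from triplicate sets.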
row,Structure (SMILES),Time [min]
1,COC(=O)[C@H](Cc1ccccc1)NC(=O)c1cc(-c2nc3cc(C)c(C)cc3[nH]2)ccc1O,37.74

# System: not listed separately
# Assay: Anthelmintic activity against Megascoplex konkanensis ICARBC 211 assessed as mean paralyzing time
# Format: functional
# Settings: not given
# Method in brief: as §5
row,Structure (SMILES),TIME [h]
1,COC(=O)[C@H](Cc1ccccc1)NC(=O)c1cc(-c2nc3cc(C)c(C)cc3[nH]2)ccc1O,0.437

# System: not listed separately
# Assay: Anthelmintic activity against Megascoplex konkanensis ICARBC 211 assessed as mean death time
# Format: functional
# Settings: not given
# Method in brief: as §5
row,Structure (SMILES),TIME [h]
1,COC(=O)[C@H](Cc1ccccc1)NC(=O)c1cc(-c2nc3cc(C)c(C)cc3[nH]2)ccc1O,0.592

# System: Pontoscolex corethrurus
# Assay: Anthelmintic activity against Pontoscolex corethrurus ICARBC 408 assessed as mean paralyzing time
# Format: functional
# Settings: not given
# Method in brief: as §5
row,Structure (SMILES),Time [min]
1,COC(=O)[C@H](Cc1ccccc1)NC(=O)c1cc(-c2nc3cc(C)c(C)cc3[nH]2)ccc1O,30.34

# System: Pontoscolex corethrurus
# Assay: Anthelmintic activity against Pontoscolex corethrurus ICARBC 408 assessed as mean death time
# Format: functional
# Settings: not given
# Method in brief: as §6
row,Structure (SMILES),Time [min]
1,COC(=O)[C@H](Cc1ccccc1)NC(=O)c1cc(-c2nc3cc(C)c(C)cc3[nH]2)ccc1O,42.56
